Laboratory results: ChEMBL document CHEMBL1275285, “Synthesis, antimicrobial and anti-inflammatory activities of novel 5-(1-adamantyl)-1,3,4-thiadiazole derivatives” (2010)
In brackets after ≈: the same amount, converted by molar mass. Activity calls are given as the source filed them. No cut-off for these calls is given here.

Experiments:
Type in all cases: functional
[1] = system: Micrococcus luteus; experiment: Antimicrobial activity against Micrococcus luteus IFO 3232 at 200 ug/8 mm disk after 24 hrs by agar disk diffusion method
Summary of the method: (§1)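 Agar disc diffusion on Mueller-Hinton agar: 8 mm filter paper discs moistened with compound in DMSO (200 per disc) placed on plates pre-inoculated with each organism; incubated at 37 °C; growth inhibition zone diameter read after 24 h for bacteria, 48 h for C. albicans.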

[2] = system: Rattus norvegicus; experiment: Antiinflammatory activity in Sprague-Dawley rat assessed as inhibition of carrageenan-induced paw edema at 20 mg/kg, ip administered 1 hrs before carrageenan challenge relative to untreated control; conditions: route intraperitoneal
[3] = system: Rattus norvegicus; experiment: Antiinflammatory activity in Sprague-Dawley rat assessed as inhibition of carrageenan-induced paw edema at 40 mg/kg, ip administered 1 hrs before carrageenan challenge relative to untreated control; conditions: route intraperitoneal
[4] = system: Staphylococcus aureus; experiment: Antimicrobial activity against Staphylococcus aureus IFO 3060 at 200 ug/8 mm disk after 24 hrs by agar disk diffusion method; summary of the method: as §1
[5] = system: Pseudomonas aeruginosa; experiment: Antimicrobial activity against Pseudomonas aeruginosa IFO 3448 at 200 ug/8 mm disk after 24 hrs by agar disk diffusion method; summary of the method: as §1
[6] = system: Bacillus subtilis; experiment: Antimicrobial activity against Bacillus subtilis IFO 3007 at 200 ug/8 mm disk after 24 hrs by agar disk diffusion method; summary of the method: as §1
[7] = system: Escherichia coli; experiment: Antimicrobial activity against Escherichia coli IFO 3301 at 200 ug/8 mm disk after 24 hrs by agar disk diffusion method; summary of the method: as §1
[8] = system: Candida albicans; experiment: Antimicrobial activity against Candida albicans IFO 0583 at 200 ug/8 mm disk after 48 hrs by agar disk diffusion method; summary of the method: as §1
[9] = system: Escherichia coli; experiment: Antimicrobial activity against Escherichia coli IFO 3301 after 24 hrs; conditions: IFO 3301, 24 h
Summary of the method: (§2)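 MIC by two-fold serial dilution in wells inoculated with 10^6 CFU/mL of each organism; incubated at 36 °C for 24 h (bacteria); MIC taken as lowest concentration giving no visible growth by unaided eye.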

[10] = system: Pseudomonas aeruginosa; experiment: Antimicrobial activity against Pseudomonas aeruginosa IFO 3448 after 24 hrs; summary of the method: as §2
[11] = system: Candida albicans; experiment: Antimicrobial activity against Candida albicans IFO 0583 at 100 ug/8 mm disk after 48 hrs by agar disk diffusion method
Summary of the method: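 Reference antifungal applied at 100 per 8 mm disc on Mueller-Hinton agar pre-inoculated with C. albicans; 37 °C incubation; inhibition zone diameter measured at 48 h.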

[12] = system: Candida albicans; experiment: Antimicrobial activity against Candida albicans IFO 0583 after 48 hrs; conditions: IFO 0583, 48 h
Summary of the method: (§3)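 MIC by two-fold serial dilution in wells, inoculated with microbial suspensions at 10^6 CFU/mL. Incubation was at 36 °C for 24 h (bacteria) or 48 h (C. albicans). MIC was the lowest concentration fully inhibiting visible growth, read by unaided eye.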

[13] = system: Rattus norvegicus; experiment: Antiinflammatory activity in Sprague-Dawley rat assessed as inhibition of carrageenan-induced paw edema at 5 mg/kg, ip administered 1 hrs before carrageenan challenge relative to untreated control; conditions: route intraperitoneal
[14] = system: Bacillus subtilis; experiment: Antimicrobial activity against Bacillus subtilis IFO 3007 after 24 hrs; summary of the method: as §2
[15] = system: Pseudomonas aeruginosa; experiment: Antimicrobial activity against Pseudomonas aeruginosa IFO 3448 at 100 ug/8 mm disk after 24 hrs by agar disk diffusion method
Summary of the method: (§4)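 Agar disc diffusion on Mueller-Hinton agar. Sterile 8 mm filter-paper discs were moistened with the agent dissolved in DMSO and placed on plates already inoculated with the organism. Plates were incubated at 37 °C, and growth-inhibition zone diameters were measured after 24 h.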

[16] = system: Micrococcus luteus; experiment: Antimicrobial activity against Micrococcus luteus IFO 3232 after 24 hrs; summary of the method: as §3
[17] = system: Staphylococcus aureus; experiment: Antimicrobial activity against Staphylococcus aureus IFO 3060 at 100 ug/8 mm disk after 24 hrs by agar disk diffusion method; summary of the method: as §4
[18] = system: Bacillus subtilis; experiment: Antimicrobial activity against Bacillus subtilis IFO 3007 at 100 ug/8 mm disk after 24 hrs by agar disk diffusion method; summary of the method: as §4
[19] = system: Escherichia coli; experiment: Antimicrobial activity against Escherichia coli IFO 3301 at 100 ug/8 mm disk after 24 hrs by agar disk diffusion method; summary of the method: as §4
[20] = system: Micrococcus luteus; experiment: Antimicrobial activity against Micrococcus luteus IFO 3232 at 100 ug/8 mm disk after 24 hrs by agar disk diffusion method; summary of the method: as §4
[21] = system: Staphylococcus aureus; experiment: Antimicrobial activity against Staphylococcus aureus IFO 3060 after 24 hrs; summary of the method: as §3

Compound	growth inhibition (GI) [1]	GI [4] [mm]	growth inhibition (GI) [5]	GI [6] [mm]	growth inhibition (GI) [7]	growth inhibition (GI) [8]	growth inhibition (GI) [4]	GI [1] [mm]	also measured
CCN1CCN(Cn2nc(C34CC5CC(CC(C5)C3)C4)sc2=S)CC1	inactive	12	inactive	13	inactive	inactive			inhibition in vivo at 20 mg/kg [2]: 11.3%; inhibition in vivo at 40 mg/kg [3]: 10.6%
Fc1ccc(Cn2nc(C34CC5CC(CC(C5)C3)C4)sc2=S)cc1	inactive		inactive		inactive		inactive		growth inhibition (GI) [6]: inactive; GI [8]: 14 mm
S=c1[nH]nc(C23CC4CC(CC(C4)C2)C3)s1	inactive	13		13		inactive			GI [5]: 20 mm; GI [7]: 27 mm; MIC [9]: 0.5 µg/mL (≈ 1.98 µM); MIC ([10]; IFO 3448, 24 h): 2 µg/mL (≈ 7.92 µM)
Clc1ccccc1C(c1ccccc1)(c1ccccc1)n1ccnc1 [CLOTRIMAZOLE]									GI [11]: 21 mm; MIC [12]: 2 µg/mL (≈ 5.8 µM)
CN1CCN(Cn2nc(C34CC5CC(CC(C5)C3)C4)sc2=S)CC1		13	inactive	14	inactive	inactive		14	
COc1ccc2c(c1)c(CC(=O)O)c(C)n2C(=O)c1ccc(Cl)cc1 [INDOMETHACIN]									inhibition in vivo at 5 mg/kg [13]: 52.8%
O=C(O)CCn1nc(C23CC4CC(CC(C4)C2)C3)sc1=S	inactive	11	inactive	13	inactive				inhibition in vivo at 20 mg/kg [2]: 7.47%; inhibition in vivo at 40 mg/kg [3]: 36.8%; GI [8]: 11 mm
Fc1ccc(NC(=S)Nc2nnc(C34CC5CC(CC(C5)C3)C4)s2)cc1		14	inactive	19	inactive	inactive		11	MIC ([14]; IFO 3007, 24 h): 4 µg/mL (≈ 10.3 µM)
S=c1sc(C23CC4CC(CC(C4)C2)C3)nn1CN1CCN(c2ccccc2)CC1	inactive		inactive	14	inactive	inactive	inactive		
S=c1sc(C23CC4CC(CC(C4)C2)C3)nn1Cc1ccccc1	inactive		inactive		inactive	inactive	inactive		inhibition in vivo at 20 mg/kg [2]: 1.12%; inhibition in vivo at 40 mg/kg [3]: 0.92%; growth inhibition (GI) [6]: inactive
CC1(C)S[C@@H]2[C@H](NC(=O)[C@H](N)c3ccccc3)C(=O)N2[C@H]1C(=O)O [AMPICILLIN]									GI [15]: 17 mm; MIC ([16]; IFO 3232, 24 h): 2 µg/mL (≈ 5.72 µM); MIC ([14]; IFO 3007, 24 h): 0.5 µg/mL (≈ 1.43 µM); GI [17]: 23 mm; GI [18]: 21 mm; GI [19]: 17 mm; GI [20]: 19 mm; MIC ([10]; IFO 3448, 24 h): 2 µg/mL (≈ 5.72 µM)
GENTAMICIN									GI [15]: 19 mM; MIC [16]: 2 µg/mL; MIC [14]: 2 µg/mL; GI [17]: 26 mM; GI [18]: 25 mM; GI [19]: 20 mM; GI [20]: 18 mM; MIC [10]: 1 µg/mL; MIC [21]: 2 µg/mL
O=C(O)Cn1nc(C23CC4CC(CC(C4)C2)C3)sc1=S		18	inactive	22	inactive			16	MIC ([14]; IFO 3007, 24 h): 2 µg/mL (≈ 6.44 µM); inhibition in vivo at 20 mg/kg [2]: 29.5%; inhibition in vivo at 40 mg/kg [3]: 32.7%; GI [8]: 17 mm
S=C(Nc1ccc(Cl)cc1)Nc1nnc(C23CC4CC(CC(C4)C2)C3)s1		15	inactive	20	inactive	inactive		12	MIC ([14]; IFO 3007, 24 h): 2 µg/mL (≈ 4.94 µM)
O=[N+]([O-])c1ccc(Cn2nc(C34CC5CC(CC(C5)C3)C4)sc2=S)cc1	inactive		inactive		inactive	inactive	inactive		growth inhibition (GI) [6]: inactive
CC(C(=O)O)n1nc(C23CC4CC(CC(C4)C2)C3)sc1=S (racemic)		18	inactive	20	inactive	inactive		13	MIC ([14]; IFO 3007, 24 h): 4 µg/mL (≈ 12.3 µM); inhibition in vivo at 20 mg/kg [2]: 50.6%; inhibition in vivo at 40 mg/kg [3]: 65.2%
S=C(Nc1ccccc1)Nc1nnc(C23CC4CC(CC(C4)C2)C3)s1		13	inactive	14	inactive	inactive		15	
O=c1[nH]nc(C23CC4CC(CC(C4)C2)C3)s1	inactive		inactive		inactive	inactive	inactive		growth inhibition (GI) [6]: inactive
S=c1sc(C23CC4CC(CC(C4)C2)C3)nn1Cc1ccc(Cl)cc1	inactive		inactive		inactive	inactive	inactive		growth inhibition (GI) [6]: inactive
